ChEMBL document CHEMBL1147844, “Acridone derivatives: design, synthesis, and inhibition of breast cancer resistance protein ABCG2” (Bioorg Med Chem, 2007)

How the values were obtained:
[1] = target: T1, Broad substrate specificity ATP-binding cassette transporter ABCG2 (Homo sapiens, UniProt Q9UNQ0); experiment: Inhibition of ABCG2 expressed in HEK293 cells assessed as mitoxantrone-mediated efflux by flow cytometry; format: cell-based
T1 sequence (Q9UNQ0 whole entry): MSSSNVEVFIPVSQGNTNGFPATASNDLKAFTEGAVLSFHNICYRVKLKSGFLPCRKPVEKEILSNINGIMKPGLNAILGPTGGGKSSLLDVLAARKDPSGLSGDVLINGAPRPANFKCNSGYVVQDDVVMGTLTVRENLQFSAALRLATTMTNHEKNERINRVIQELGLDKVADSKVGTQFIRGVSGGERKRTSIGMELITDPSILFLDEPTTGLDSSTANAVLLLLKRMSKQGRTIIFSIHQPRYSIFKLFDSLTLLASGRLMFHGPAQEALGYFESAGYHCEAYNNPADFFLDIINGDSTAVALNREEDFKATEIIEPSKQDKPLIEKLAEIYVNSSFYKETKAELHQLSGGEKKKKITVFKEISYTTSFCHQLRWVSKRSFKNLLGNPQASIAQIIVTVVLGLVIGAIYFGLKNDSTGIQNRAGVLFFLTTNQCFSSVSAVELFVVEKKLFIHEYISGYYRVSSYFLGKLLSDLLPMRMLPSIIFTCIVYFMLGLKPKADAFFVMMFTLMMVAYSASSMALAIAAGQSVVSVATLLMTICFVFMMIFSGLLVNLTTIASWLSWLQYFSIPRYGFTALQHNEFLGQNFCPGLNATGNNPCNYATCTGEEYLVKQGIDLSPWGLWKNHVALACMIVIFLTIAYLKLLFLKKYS
How it was run: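 HEK-293 cells transfected with human wild-type (R482) ABCG2, or empty-vector control cells, loaded with 5 µmol/L mitoxantrone for 30 min at 37 °C with or without a range of inhibitor concentrations (DMSO, 0.5% final). Cells washed in PBS, then kept 1 h in substrate-free medium with the same inhibitor level. Intracellular fluorescence read by flow cytometry. 100% = control minus ABCG2-cell mean fluorescence without inhibitor. IC50 derived.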

[2] = target: T1, Broad substrate specificity ATP-binding cassette transporter ABCG2; experiment: Inhibition of ABCG2 expressed in HEK293 cells assessed as mitoxantrone-mediated efflux by flow cytometry relative to GF120918; format: cell-based; set-up: concentration or dose not given beside the values

Row | SMILES | IC50 [1] [µM] | Inhibition [2] [%]
1 | COc1ccc(CCNC(=O)c2cccc3c(=O)c4ccc(OC)cc4[nH]c23)cc1 | 0.56 | 112.3
2 | COc1cc2c(cc1OC)CN(CCc1ccc(NC(=O)c3cccc4c(=O)c5cccc(OC)c5[nH]c34)cc1)CC2 |  | 100
3 | COc1ccc2[nH]c3ccccc3c(=O)c2c1OC | > 20 | 
4 | O=c1c2ccccc2[nH]c2cc(C(F)(F)F)cc(O)c12 | > 20 | 
5 | O=c1c2ccccc2[nH]c2cccc(O)c12 | > 20 | 
6 | COc1ccc2c(=O)c3cccc(C(=O)NCCc4ccc(OC)c(OC)c4)c3[nH]c2c1 | 1.38 | 94.9
7 | O=c1c2ccccc2[nH]c2ccc(O)cc12 | > 20 | 
8 | COc1cccc2[nH]c3ccccc3c(=O)c12 | 6.3 | 74
9 | COc1cc(O)c2c(=O)c3ccccc3[nH]c2c1 | > 20 | 
10 | COc1cc(OC)c2c(=O)c3ccccc3[nH]c2c1 | 7.9 | 65
11 | COc1ccc(CCNC(=O)c2cccc3c(=O)c4ccccc4[nH]c23)cc1 | 0.35 | 71.3
12 | COc1ccc(CCNC(=O)c2cccc3c(=O)c4ccccc4[nH]c23)cc1OC | 0.45 | 90.2
13 | COc1ccc2[nH]c3ccccc3c(=O)c2c1 | 4.8 | 66
14 | COc1cc(C(F)(F)F)cc2[nH]c3ccccc3c(=O)c12 | 0.77 | 81
